MrgX1 ag: agonists of human MrgX1 receptor | 310,000 tested, 0.44% active | B-score at 10 µM | Q96LB2 | MrgX1-HEK293 cells, Fluo-4 calcium fluorescence, agonist mode; stronger effect = higher value | AID 588627;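 active means calcium response B-score plate-corrected fluorescence ratio at least 3 library SD, with starting fluorescence B-score inside 5 SD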
Target sequence (Q96LB2 whole entry, looked up): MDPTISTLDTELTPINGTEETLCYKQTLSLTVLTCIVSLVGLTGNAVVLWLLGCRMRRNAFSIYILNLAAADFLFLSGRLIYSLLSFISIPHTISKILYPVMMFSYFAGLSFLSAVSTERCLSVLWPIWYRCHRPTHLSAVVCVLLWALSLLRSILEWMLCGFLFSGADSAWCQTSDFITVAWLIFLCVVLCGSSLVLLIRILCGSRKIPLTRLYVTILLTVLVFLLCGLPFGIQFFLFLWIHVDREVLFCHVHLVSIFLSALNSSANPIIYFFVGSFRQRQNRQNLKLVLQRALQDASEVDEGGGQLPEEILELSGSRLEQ
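times = overnight plating, then 30 min 37 °C plus 30 min room-temperature dye loading | assay system = stable human MrgX1 HEK293 cell line | input = fifteen thousand cells per well | signal = kinetic calcium dye fluorescence, Fluo-4 NW | dosing = compound delivered in addition one of three | read-out = B-scored fluorescence response ratio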
MrgX1 antagonist: blocks BAM8-22 activation of human MrgX1 receptor; Q96LB2; B-score at 10 µM; 310,000 tested, 1.3% active; AID 588676; MRGX1-HEK293 calcium flux, Fluo-4, BAM8-22 antagonism; stronger effect = lower value;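 active means calcium-response B-score plate-corrected more than 3 library SD below zero, starting fluorescence within 5 deviations, no agonist response on first addition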;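 further: peak minus trough fluorescence over baseline after final BAM8-22 challenge near maximal dose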
RGS4 inh: human RGS4 inhibition | HEK293 M3R/RGS4 inducible, Fluo-4 calcium flux; stronger effect = higher value; triggered by carbachol at its EC20 | B-score at 10 µM | 310,000 tested, 0.45% active | P49798;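 active means B-score, a plate-corrected calcium signal, over three deviations above library mean, with baseline fluorescence within five deviations of library mean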;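 further: RGS4 expression induced by doxycycline in cells with stable M3 receptor; B-score is computed from the integrated fluorescence ratio over baseline after carbachol; higher B-score means a larger calcium signal and so more RGS4 inhibition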
Target sequence (P49798 whole entry, looked up): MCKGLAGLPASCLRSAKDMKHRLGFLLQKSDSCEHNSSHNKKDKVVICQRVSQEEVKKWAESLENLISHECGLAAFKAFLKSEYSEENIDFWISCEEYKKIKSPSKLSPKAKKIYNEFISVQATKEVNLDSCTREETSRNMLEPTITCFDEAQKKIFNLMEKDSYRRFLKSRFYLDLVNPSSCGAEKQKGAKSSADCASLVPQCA
RGS4 pot: potentiators or activators of RGS4; HEK293 M3R/inducible RGS4, carbachol calcium flux Fluo4; stronger effect = lower value; AID 463111; B-score at 10 µM; 310,000 tested, 0.92% active;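 active means B-score of the integrated calcium signal more than 4 SD below the library mean, with starting fluorescence not abnormally high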;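 further: negative B-score means reduced calcium response which marks RGS4 activation or potentiation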
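Test system: HEK293 cells with stable M3R and inducible RGS4; also added: carbachol at ECmax as muscarinic agonist stimulus; schedule: dye loading 30 min 37 °C, buffer rest 30 min RT; technique: kinetic calcium fluorescence imaging with Fluo4-AM dye, 2 µM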
MrgX1 PAM: human MrgX1 positive allosteric modulation, primary screen; Q96LB2; MrgX1-HEK293, Fluo-4 calcium flux, FDSS; stronger effect = higher value; B-score at 10 µM; 310,000 tested, 0.63% active;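 active means plate-corrected calcium response at least 3 library SD above typical, normal starting fluorescence, not activating the receptor alone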;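 further: compound read alongside a low EC10 to EC30 dose of BAM8-22 agonist; peak minus trough fluorescence over baseline measured at the second addition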
Large screens that a line does not name were inactive. Only some compounds are listed: those with a hit (about 3.5% of all), similar ones and a draw of the others.

COc1cccc(OC)c1C(=O)NC(=S)NNC(=O)[C@H]1C[C@@H]1c1ccccc1	none
CCn1c(C)nc2cc(C(=O)NNC(=O)Nc3cccc(Cl)c3)ccc21	MrgX1 antagonist -6.3
COc1cc(/C=C2\SC(=S)NC2=O)ccc1OS(=O)(=O)c1ccccc1	MrgX1 antagonist -6.1
CC(C)c1ccc2nc3sc(C(=O)N4CCc5ccccc5C4)c(N)c3cc2c1	MrgX1 antagonist -5.8
COc1cc(/C=C(\C#N)c2nc(-c3cc4ccccc4oc3=O)cs2)ccc1O	MrgX1 antagonist -9.2
O=C(O)CCC(=O)Nc1sc2c(c1C(=O)NCc1ccccc1)CCCC2	none
O=S(=O)(Nc1cc(Cl)ccc1N1CCCCC1)c1cccs1	MrgX1 antagonist -13
COc1ccc(CCN(C(=O)c2cccc(F)c2)C2CC(=O)N(c3ccccc3)C2=O)cc1 (stereo not given)	none
N#C/C(=C\c1c(N2CCN(Cc3ccccc3)CC2)nc2ccccn2c1=O)S(=O)(=O)c1ccccc1	none
COc1ccc(C(=O)C2CCCN(S(=O)(=O)C(C)C)C2)c(C)c1 (stereo not given)	RGS4 pot -7.6
CCc1cccc2c(C(=O)COC(=O)c3nn(C)c(=O)c4ccccc34)c[nH]c12	RGS4 pot -7.3
CCCc1nc2ccccc2c(=O)n1NC(=O)c1c(O)c2cccc3c2n(c1=O)CCC3	MrgX1 antagonist -5.7
Cc1noc(C)c1CSCC(=O)N(CC(C)C)c1c(N)n(Cc2ccccc2)c(=O)[nH]c1=O	none
Cc1cc(NC(=O)CSCC(=O)OC(C)C(=O)N(C)Cc2ccccc2)no1 (stereo not given)	MrgX1 antagonist -7.4
COc1ccccc1OCCCCN1CCN(C(c2ccccc2)c2ccccc2)CC1	RGS4 pot -8.1
O=C(NCCO)/C(=C\c1ccc(Br)cc1)NC(=O)c1cccs1	none
Cc1ccc2nc(Nc3ccc(Cl)cc3)c3nncn3c2c1	none
O=C1C(=O)N(CCCc2ccccc2)c2ccccc21	MrgX1 ag 38
CC[C@H](C)[C@@H]1NC(=O)c2cc([N+](=O)[O-])cc(I)c2SC[C@@H](C(N)=O)NC(=O)[C@H](CCCCN)NC1=O	MrgX1 antagonist -6.61 (no result: RGS4 inh, RGS4 pot)
CCOC(=O)c1ccc(Cl)c(NC(=O)c2ccc(-c3ccccc3)cc2)c1	none
C=CCNC(=S)Nc1ccc(Cl)c(S(=O)(=O)N2CCOCC2)c1	none
NC(=O)c1oc2ccccc2c1NC(=O)C1CC(=O)N(c2ccccc2)C1 (stereo not given)	none
O=C(NCCCCc1ccccc1)C1CC(c2cc(C(F)(F)F)cc(C(F)(F)F)c2)=NO1 (stereo not given)	none
COC(=O)c1ccccc1NC(=O)CN1CCN(C23CC4CC(CC(C4)C2)C3)CC1	RGS4 pot -8
CCOc1ccc(CN2CCN(Cc3cccn3-c3ncccn3)CC2CCO)cc1 (stereo not given)	none
CCN1C(=O)/C(=C/C=C2/CCCN2C)OC1=S	MrgX1 ag 27
Cc1cc(C=C2C(=O)c3ccccc3C2=O)c(C)n1-c1ccc(C(=O)O)cc1	none
CCOC(=O)C1=NN(C(=O)c2ccc(OC)cc2)C(O)(c2ccc(Cl)cc2)C1 (stereo not given)	MrgX1 ag 48
CCn1c(C)c(C(C)=O)c(N2CCN(C(c3ccccc3)c3ccccc3)CC2)nc1=S	RGS4 pot -7.38
COc1cc(OC)c(/C=N/NC(=O)c2ccc(Cn3nc([N+](=O)[O-])cc3C)cc2)c(OC)c1	none
COC(=O)CN1C(=O)N/C(=C/c2ccc(OC)cc2)C1=O	MrgX1 ag 43
Cc1nc(C2CCC3C4CCC5=CC(=O)CC[C@]5(C)C4CC[C@]23C)cs1 (stereo not given in full)	RGS4 pot -10
O=C(CCCn1nnnc1CN1CCOCC1)N1CCN(c2ccccc2F)CC1	none
CCN(CC)S(=O)(=O)c1ccc(C2=NOC3(C2)N(C)c2ccccc2C3(C)C)cc1 (stereo not given)	RGS4 pot -8.4
O=C(N/N=C/c1c[nH]c2ccccc12)c1cc(-c2ccc(-c3ccccc3)cc2)n[nH]1	none
CCOc1ccc(C2C(C#N)=C(N)SC(N)=C2C#N)cc1OCC	none
Cc1ccc(C2=NC3(CCCCC3)NC2=S)cc1	none
CCOC(=O)c1c(C)[nH]c(C)c1C(=O)CSc1nc2ccccc2c(=O)n1-c1ccc(C)cc1	RGS4 pot -7.2
O=C1c2ccccc2C(=O)C2OC12 (stereo not given)	MrgX1 ag 43, RGS4 inh 22
FC(F)Sc1ccc(NC(=S)NC(c2ccccc2)c2ccccc2)cc1	none
C[N+]1(C)CC[C@H](OC(=O)[C@@](O)(c2ccccc2)C2CCCC2)C1	none
CCOC(=O)c1c(C)n(-c2ccc(C)cc2)c2c(C(C(C)=O)C(=O)O)c(Br)c(O)c(O)c12 (stereo not given)	none
CCN(c1ccc(OC)cc1)S(=O)(=O)c1cc(-c2cc(C)no2)ccc1C(C)C	none
COCCOC(=O)/C(=C\c1cc(C(C)(C)C)c(O)c(C(C)(C)C)c1)C(C)=O	MrgX1 PAM 6.6
COc1c(CC=C(C)C)cc(C2CC(=O)c3c(O)cc(O)cc3O2)c(CC=C(C)C)c1O (stereo not given)	RGS4 pot -7.6
C=CCOc1ccc(/C=C/C(=O)OCC(=O)N(C)C2CCS(=O)(=O)C2)cc1 (stereo not given)	none
CN1CCN(C2CCN(c3cccc(Cl)c3)CC2)CC1CCO (stereo not given)	none
COC(=O)[C@]1(CC(C)C)N[C@H](c2ccc(-c3ccc(F)cc3)cc2)[C@@H]2C(=O)N(C)C(=O)[C@@H]21	none
COC(=O)c1cc2c(ccn2-c2ccc(F)cc2)n1Cc1ccc(OC)cc1	none
COc1cc(/C=C2\C(=O)NN(c3ccccc3)C2=O)ccc1OCC(N)=O	none
CC12CCC(C(=O)N(CSC(=S)N/N=C\c3ccccc3O)C1=O)C2(C)C (stereo not given)	MrgX1 PAM 9.33
O=[N+]([O-])c1ccc(O)c(C=Nc2ccc3c(c2)OCCO3)c1	none
O=C(N/N=C/C1=C(N2CCOCC2)C(=C\c2ccccc2)/CC1)Nc1ccccc1	none
COCCCNC(=O)C1c2ccccc2Oc2ccccc21	none
CCOc1ccc(CCNC(=O)COC(=O)c2ccc(OC(C)C)cc2)cc1OCC	MrgX1 antagonist -4.8
CCCCC1C(=O)CC[C@H]2[C@@H]1CC(=O)[C@@H]2C/C=C\CCCC(=O)O (stereo not given in full)	none
O=C(Nc1ncc2c(n1)-c1ccccc1OC2)c1ccc(F)cc1	none
Cc1sc2ccccc2[n+]1CC(=O)c1ccccc1	none
COCCNCCCCOc1ccccc1-c1ccccc1	MrgX1 antagonist -5.2
CC(C)COc1ccc(C(=O)Nc2ccc([N+](=O)[O-])cc2)cc1	none
O=C(CC(Sc1ccc(Br)cc1)C(=O)O)c1ccc(Br)cc1 (stereo not given)	RGS4 inh 6.9
N=C1/C(=C/c2ccc(OC(=O)c3ccco3)cc2)C(=O)N=C2SC=CN12	MrgX1 PAM 12.5
CN(C)c1ccc(/C=N/N=C(N)N)cc1[N+](=O)[O-]	MrgX1 ag 37
CCc1ccc2nc3sc(C(=O)N4CCc5ccccc54)c(N)c3cc2c1	MrgX1 antagonist -7.7
Cc1nn2c(-c3cccc(NC(=O)CSc4nc5ccccc5o4)c3)nnc2c2ccccc12	RGS4 pot -7.9
Cc1cc(C)c(C2=Nn3c(C)nnc3SC2C)cc1C (stereo not given)	none
CN1CCN(CCCOc2ccc(-c3ccccc3)cc2)CC1	RGS4 pot -9.3
Cn1c(N)c(C(=O)Nc2cccc(Cl)c2)c(=O)n(C)c1=O	none
COC(=O)c1ccc(NC(=S)NC2CCCCC2)cc1	none

Screens deposited in PubChem by Johns Hopkins Ion Channel Center.
